These results are taken from ChEMBL document CHEMBL4028805, “Phenylthiazole Antibacterial Agents Targeting Cell Wall Synthesis Exhibit Potent Activity in Vitro and in Vivo against Vancomycin-Resistant Enterococci” (J Med Chem, 2017).

Assay [1] deals with Escherichia coli. Kind of assay: Antibacterial activity against tolC deficient Escherichia coli assessed as cell lysis at 125 ug/ml after 2 hrs in presence of sucrose by FM4-64/DAPI/SYTOX Green staining-based deconvolution microscopic analysis. It counts as functional.
Assay [2] has as its system Escherichia coli. Kind of assay: Antibacterial activity against tolC deficient Escherichia coli assessed as formation of spheroplasts at 125 ug/ml after 30 mins in presence of sucrose by FM4-64/DAPI/SYTOX Green staining-based deconvolution microscopic analysis. In kind it is functional.
For assay [3], the system named is Bacillus subtilis. In words: Antibacterial activity against Bacillus subtilis assessed as cell shape defects at 1 times MIC after 2 hrs in presence of methylsulfonyl methane by phase contrast microscopic analysis. It counts as functional. Put shortly:
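B. subtilis grown in LB at 37 °C to OD600 ~0.2 and treated, with or without MSM for osmotic stabilization, for 30 min or 2 h. Stained with FM 4-64 (1 μg/mL), DAPI (1 μg/mL) and SYTOX Green (1 μg/mL) to score permeability. Examined by deconvolution and phase-contrast microscopy.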

Assay [4] concerns Escherichia coli. In words: Antibacterial activity against tolC deficient Escherichia coli assessed as formation of misshapen cells at 125 ug/ml after 30 mins in presence of sucrose by FM4-64/DAPI/SYTOX Green staining-based deconvolution microscopic analysis. It counts as functional.
For assay [5], the system named is Enterococcus faecalis. Kind of assay: Inhibition of UPPP-mediated peptidoglycan biosynthesis in Enterococcus faecalis NR-31975 assessed as accumulation of UDP-N-acetylmuramyl-pentapeptide at 10 times MIC after 30 mins by HPLC-MS analysis. Put shortly:
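Pellets boiled 30 min. UDP-N-acetylmuramyl-pentapeptide measured by HPLC-TOF MS on a phenyl column, 5–20% acetonitrile/0.1% formic acid gradient, positive ESI.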

For assay [6], the system named is Enterococcus faecium. In words: Antibacterial activity against Enterococcus faecium clinical isolates after 18 to 22 hrs by broth microdilution method. It counts as functional. The essentials: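 Enterococcus faecium grown in BHI. MIC by CLSI broth microdilution, 37 °C for 18–22 h. Lowest concentration with no visible growth taken as MIC, reported as MIC50 across the isolates.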
In general terms: Dilution methods test growth across graded concentrations, often in twofold steps.

In assay [7] the test system is Enterococcus faecium. Kind of assay: Antibacterial activity against vancomycin-resistant Enterococcus faecium clinical isolates after 18 to 22 hrs by broth microdilution method. In kind it is functional. Put shortly:
(§1)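 CLSI broth microdilution against panels of enterococcal isolates. E. faecalis grown in TSB, E. faecium in BHI, 37 °C for 18–22 h. MIC is the lowest concentration without visible growth. MIC50 is the value inhibiting 50% of isolates in each group.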

The test system of assay [8] is Bacillus subtilis. In words: Antibacterial activity against Bacillus subtilis assessed as misshapen cells at 5 times MIC after 2 hrs in presence of methylsulfonyl methane by phase contrast microscopic analysis. In kind it is functional. Put shortly:
(§2)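 B. subtilis grown in LB at 37 °C to OD600 ~0.2, then treated at 5 × MIC with MSM for osmotic stabilisation. At 2 h, stained with FM 4-64 (1 μg/mL), DAPI (1 μg/mL) and SYTOX Green (1 μg/mL). Imaged by deconvolution fluorescence and phase contrast microscopy.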

Assay [9] concerns Enterococcus faecalis. Kind of assay: Antibacterial activity against Enterococcus faecalis clinical isolates after 18 to 22 hrs by broth microdilution method. It counts as functional. Put shortly:
as §1

Assay [10] has as its system Bacillus subtilis. Kind of assay: Antibacterial activity against Bacillus subtilis assessed as bending of cells at 5 times MIC after 2 hrs in presence of methylsulfonyl methane by phase contrast microscopic analysis. It counts as functional. Put shortly:
as §2

The subject of assay [11] is Enterococcus faecalis. Kind of assay: Bactericidal activity against vancomycin-resistant Enterococcus faecalis clinical isolates after 18 to 22 hrs by broth microdilution method. In kind it is functional. The essentials: (§3)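 MBC follows the broth microdilution MIC. 5 μL aliquots spotted onto TSA (E. faecalis) or BHI agar (E. faecium), incubated 37 °C for 18–22 h. MBC is the concentration giving >99% reduction in bacterial count. MBC50 is the value for 50% of isolates.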

In assay [12] the test system is Bacillus subtilis. Kind of assay: Antibacterial activity against Bacillus subtilis assessed as pool of membranes at 5 times MIC after 2 hrs in presence of methylsulfonyl methane by phase contrast microscopic analysis. In kind it is functional. The essentials: as §2
Assay [13] relates to Enterococcus faecium. In words: Bactericidal activity against Vancomycin-resistant Enterococcus faecium clinical isolates after 18 to 22 hrs by broth microdilution method. In kind it is functional. The essentials: as §3
The subject of assay [14] is Enterococcus faecalis. Kind of assay: Antibacterial activity against vancomycin-resistant Enterococcus faecalis HM-201 infected in Caenorhabditis elegans AU37 assessed as reduction in bacterial burden at 20 ug/ml after 18 hrs by CFU-based […] analysis relative to control. In kind it is functional. The essentials: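 C. elegans AU37 adults infected on an E. faecalis HM-201 lawn for 2 h, washed in M9, 20–25 worms per well. Treated in triplicate with 20 μg/mL, with water as negative control. Worms washed, lysed with silicon carbide by vortexing, diluted serially and plated on TSA with 50 μg/mL gentamicin. CFU counted after 18 h at 37 °C and expressed as % reduction versus untreated worms.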

Assay [15] has as its system Enterococcus faecalis. In words: Antibacterial activity against vancomycin-resistant Enterococcus faecalis clinical isolates after 18 to 22 hrs by broth microdilution method. It counts as functional. Put shortly: as §1
Assay [16] has as its system Enterobacter cloacae. In words: Antibacterial activity against Enterobacter cloacae BAA-1154 after 18 to 22 hrs in presence of 1/4 times MIC colistin by broth microdilution method. It counts as functional. Put shortly: (§4)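 Broth microdilution per CLSI guidelines. Gram-negatives grown in TSB. Each strain tested alone and again with colistin at ¼ × MIC to permeabilize the outer membrane. Plates incubated at 37 °C for 18–22 h. MIC read as the lowest concentration showing no visible growth.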

Assay [17] deals with Klebsiella pneumoniae. In words: Antibacterial activity against Klebsiella pneumoniae BAA-1706 after 18 to 22 hrs in absence of colistin by broth microdilution method. It counts as functional.
For assay [18], the system named is Enterobacter cloacae. Kind of assay: Antibacterial activity against Enterobacter cloacae BAA-1154 after 18 to 22 hrs in absence of colistin by broth microdilution method. It counts as functional.
Assay [19] has as its system Pseudomonas aeruginosa. Kind of assay: Antibacterial activity against Pseudomonas aeruginosa ATCC 15442 after 18 to 22 hrs in presence of 1/4 times MIC colistin by broth microdilution method. In kind it is functional. The essentials: as §4
The test system of assay [20] is Acinetobacter baumannii. Kind of assay: Antibacterial activity against Acinetobacter baumanii ATCC 19606 after 18 to 22 hrs in absence of colistin by broth microdilution method. In kind it is functional. The following applies: ATCC 19606 = CIP 70.34 = JCM 6841. The essentials:
as §4

The subject of assay [21] is Pseudomonas aeruginosa. Kind of assay: Antibacterial activity against Pseudomonas aeruginosa ATCC 15442 after 18 to 22 hrs in absence of colistin by broth microdilution method. It counts as functional.
In assay [22] the test system is Escherichia coli. In words: Antibacterial activity against Escherichia coli O157:H7 ATCC 35150 after 18 to 22 hrs in presence of 1/4 times MIC colistin by broth microdilution method. In kind it is functional.
Assay [23] deals with Klebsiella pneumoniae. In words: Antibacterial activity against Klebsiella pneumoniae BAA-1706 after 18 to 22 hrs in presence of 1/4 times MIC colistin by broth microdilution method. It counts as functional. Put shortly:
as §4

Assay [24] has as its system Acinetobacter baumannii. In words: Antibacterial activity against Acinetobacter baumanii ATCC 19606 after 18 to 22 hrs in presence of 1/4 times MIC colistin by broth microdilution method. The settings on record: ATCC 19606 = CIP 70.34 = JCM 6841. In kind it is functional. The essentials:
as §4

Assay [25] relates to Escherichia coli. Kind of assay: Antibacterial activity against Escherichia coli O157:H7 ATCC 35150 after 18 to 22 hrs in absence of colistin by broth microdilution method. In kind it is functional.
The nature of assay [26]: Induction of proton motive force collapse in Escherichia coli inverted membrane vesicle in presence of ATP-driven PMF generation system by ACMA-based fluorescence assay. It counts as functional, cell membranes. Put shortly:
(§5)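 E. coli inverted membrane vesicles (0.1 mg/mL membrane protein) with 2 μM ACMA and 0.5 mM ATP or succinate, in 10 mM HEPES-KOH, 5 mM MgSO4, 100 mM KCl, pH 7.5. Proton gradient followed by ACMA fluorescence (ex 410/em 480 nm). EC50 taken from dose-response curves. CCCP used as reference uncoupler.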

The nature of assay [27]: Induction of proton motive force collapse in Escherichia coli inverted membrane vesicle in presence of succinate/O2-driven PMF generation system by ACMA-based fluorescence assay. It counts as functional, cell membranes. The essentials:
as §5

SMILES strings stand for the structures. Values after ≈ are worked out from the molar mass of the structure shown. Active and inactive are the calls of the source. The rule behind the calls is not given here.

With `N[C@@H]1CONC1=O`, the outcome with Escherichia coli [1], in the assay with Escherichia coli [2], with Bacillus subtilis [3] and in the assay on Escherichia coli [4] was Active.

A word on the MIC50: it is an inhibitory concentration at the 50% level, which refers to growth in some studies and to a panel of isolates in others. Low readings indicate higher susceptibility, high ones lower susceptibility. As for `CN[C@H](CC(C)C)C(=O)N[C@H]1C(=O)N[C@@H](CC(N)=O)C(=O)N[C@H]2C(=O)N[C@H]3C(=O)N[C@H](C(=O)N[C@H](C(=O)O)c4cc(O)cc(O)c4-c4cc3ccc4O)[C@H](O)c3ccc(c(Cl)c3)Oc3cc2cc(c3O[C@@H]2O[C@H](CO)[C@@H](O)[C@H](O)[C@H]2O[C@H]2C[C@](C)(N)[C@H](O)[C@H](C)O2)Oc2ccc(cc2Cl)[C@H]1O` [VANCOMYCIN], the inhibition entry in the assay on Enterococcus faecalis [5] was “Active”. Besides, the MIC50 was 1 µg/mL (≈ 0.69 µM) in the assay with Enterococcus faecium [6], over 64 µg/mL against Enterococcus faecium [7], 1 µg/mL (≈ 0.69 µM) against Enterococcus faecalis [9] and over 64 µg/mL against Enterococcus faecalis [15]. For the same molecule, the outcome in the assay with Bacillus subtilis [8], in the assay with Bacillus subtilis [10] and in the assay on Bacillus subtilis [12] was Active. In addition, the MBC50 in the assay with Enterococcus faecalis [11] and against Enterococcus faecium [13] was over 64 µg/mL in each case. Also, in the assay on Enterococcus faecalis [14], the result was inactive.

As usually defined, the MIC is the least concentration at which growth counts as inhibited. For `CC[C@H]1OC(=O)[C@H](C)[C@@H](O[C@H]2C[C@@](C)(OC)[C@@H](O)[C@H](C)O2)[C@H](C)[C@@H](O[C@@H]2O[C@H](C)C[C@H](N(C)C)[C@H]2O)[C@](C)(O)C[C@@H](C)C(=O)[C@H](C)[C@@H](O)[C@]1(C)O` [ERYTHROMYCIN], the MIC in the assay on Enterobacter cloacae [16] amounted to 1 µg/mL; against Klebsiella pneumoniae [17], 128 µg/mL (≈ 174 µM); against Enterobacter cloacae [18], 128 µg/mL (≈ 174 µM); in the assay on Pseudomonas aeruginosa [19] it was 1 µg/mL; against Acinetobacter baumannii [20], 8 µg/mL (≈ 10.9 µM); with Pseudomonas aeruginosa [21] it was 128 µg/mL (≈ 174 µM). For the same molecule, the MIC amounted to 1 µg/mL in the assay on Escherichia coli [22], 0.5 µg/mL in the assay on Klebsiella pneumoniae [23], 0.5 µg/mL in the assay on Acinetobacter baumannii [24] and 64 µg/mL (≈ 87.2 µM) against Escherichia coli [25].

One may read the EC50 as the concentration needed to bring the measured effect to its halfway point. As for `N#CC(C#N)=NNc1cccc(Cl)c1` [CARBONYL CYANIDE M-CHLOROPHENYLHYDRAZONE], the EC50 in assay [26] was found to be 400 nM; in assay [27], 200 nM.
